SR-BI HDL uptake = inhibitors of SR-BI mediated HDL lipid uptake, primary screen, ldlA[mSR-BI] cells, fluorescence, single point. ldlA[mSR-BI] CHO cells, DiI-HDL uptake fluorescence, 3 h. inhibition, % at 12.5 µM. 320,000 compounds, 0.96% hits;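 active = mean replicate inhibition of at least 70% and a set share of replicates each scoring 70 or more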;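 also: 0% = median of neutral control wells and 100% = median of positive control wells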
Target sequence (Q61009 whole entry, looked up): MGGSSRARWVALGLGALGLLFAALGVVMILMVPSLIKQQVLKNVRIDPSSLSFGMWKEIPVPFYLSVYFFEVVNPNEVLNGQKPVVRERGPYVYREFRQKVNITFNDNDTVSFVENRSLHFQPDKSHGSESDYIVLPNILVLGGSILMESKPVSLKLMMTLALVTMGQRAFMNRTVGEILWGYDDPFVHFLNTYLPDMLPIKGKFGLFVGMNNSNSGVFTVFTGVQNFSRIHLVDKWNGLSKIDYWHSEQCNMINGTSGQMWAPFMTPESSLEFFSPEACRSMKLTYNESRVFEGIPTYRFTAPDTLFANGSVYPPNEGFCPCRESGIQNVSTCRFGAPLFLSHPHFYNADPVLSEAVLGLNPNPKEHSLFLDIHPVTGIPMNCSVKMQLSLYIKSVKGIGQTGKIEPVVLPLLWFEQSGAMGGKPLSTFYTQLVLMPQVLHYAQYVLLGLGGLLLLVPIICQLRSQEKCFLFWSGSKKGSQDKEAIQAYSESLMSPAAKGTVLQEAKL
SR-BI uptake up = activators of SR-BI mediated DiI-HDL uptake, primary screen, ldlA[mSR-BI] CHO cells, DiI fluorescence. 3 h; 100 = double the neutral-control signal. activation, % at 12.5 µM. 320,000 compounds, 0.096% hits. AID 504775, 2011;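 active = mean replicate activation of at least 60% and every replicate at or above 60%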;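 also: 0% = median plate neutral-control signal and 100% = twice that signal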
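material = CHO ldlA[mSR-BI] cells | medium = Ham's F12 with 0.5% BSA, HEPES 25 mM, pH 7.4 | reagent = fluorescent DiI-HDL, 10 µg/mL final | compound dosing = single-point compound dose | incubation = 3 h, 37 °C | measured by = bottom-read fluorescence, 550/595 nm | measure = HDL uptake via cellular fluorescence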
PvdQ acylase = P. aeruginosa PvdQ acylase inhibitors, primary screen, biochemical, fluorescence, plate reader and imaging, single point; purified PvdQ acylase; inhibition, % at 10 µM; 340,000 compounds, 0.063% hits; in the data active = inhibition above about 30%, passing the limit was not always enough;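 also: 0% = vehicle neutral wells and 100% = reference inhibitor wells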
XiGFP reactiv = activators of inactive X chromosome reactivation, primary screen, imaging, XiGFP fibroblasts, GFP high-content imaging, set 2. XiGFP mouse fibroblasts, % GFP-positive cells imaging, 3 d; cells co-treated with 5-aza-dC sensitizer; scaled so ellipticine positive control = 100%. activation, % at 7.58 µM. 360,000 compounds, 0.055% hits. AID 743238, 2013;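 active = mean normalized replicate activation at least 10% and every replicate at or above 10%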;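 also: 0% = median of on-plate neutral control wells and 100% = ellipticine 6 µM median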
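Assay system – SV40-immortalized XiGFP fibroblast cells, line 68-5-11 · Buffer or medium – DMEM supplemented with 5-aza-dC as sensitizing agent · Dosing – one concentration, pinned · Benchmarks – positive control ellipticine, 6 µM final · Times – 3 days compound exposure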
dFosB act = activators of delta FosB homodimer, primary screen, biochemical, fluorescence polarization, TAMRA-CDK5 oligo, single point; Protein FosB (Mus musculus), P13346; purified delta FosB; percent of positive-control signal above neutral wells; activation, % at 25 µM; 340,000 compounds, 0.99% hits;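 active = mean activation above about 17%, with every replicate also reaching it, limit read from the data, passing the limit was not always enough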
Ecoli rRNA inh = reduced GFP signal of wild-type E. coli, primary screen, bacterial rRNA inhibitor project, GFP/RFP fluorescence, OD600, single point; E. coli WT GFP vs humanized-ribosome RFP mutants, 24 h; hits give low values; DMSO median 0, no signal -100; GFP signal change (wild-type ribosome), % (no concentration beside the values); AID 720706, 2013; 350,000 compounds, 1.6% hits;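 active = significant combined selectivity score with lowered wild-type GFP, culture density cut under 30%, mutant RFP and density less affected; inactive = any of these conditions unmet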
Active calls of the source: *; ? = inconclusive; . = not tested or not shown. Sampled rows, rich in hits. Any-hit rate of the full collection: about 2.6%.

SMILES	SR-BI HDL uptake	SR-BI uptake up	PvdQ acylase	XiGFP reactiv	dFosB act	Ecoli rRNA inh
Cc1ccc(Nc2c(-c3ccccn3)nc3ccc(C)cn23)cc1	.	.	-8	0	?	5
CCN(c1ccccc1)S(=O)(=O)c1cccc(C(=O)NCC(c2ccc(F)cc2)N2CCOCC2)c1 (configuration not stated)	2	-2	-8	0	-7	-25*
Cc1ccc(Cl)cc1NC(=O)c1ocnc1C	4	-4	-4	.	-4	.
COc1ccc(OC)c(NC(=O)C(=O)N/N=C/c2ccccc2[N+](=O)[O-])c1	81*	-81	-9	.	-8	.
O=C(N/N=C/c1cc([N+](=O)[O-])ccc1O)c1cccc2ccccc12	129*	-129	-17	0	13	14
CC(C)(C)NC(=S)N/N=C\c1ccc(-c2ccc([N+](=O)[O-])cc2)o1	.	.	.	66*	.	5
CN(C)c1ccc(C=c2c3ccccc3n3c2cc(-c2ccccc2)[n+]3C)cc1	-58	58	-6	5	100*	-49
Cn1cnc(CCNC(=O)C[C@H]2CC[C@@H]3[C@H](COC[C@H](O)CN3C(=O)Nc3ccc(Cl)cc3)O2)c1	.	.	.	0	.	-21*
CCN(CC(=O)Nc1ccc(NC(C)=O)cc1)C(=O)/C=C/c1cn(-c2ccccc2)nc1-c1cccs1	24	-24	-15	0	11	-18*
COc1cc(OC)cc(-c2c(-c3cccs3)c3cc(-c4ccc(OC)c(OC)c4)ccc3n2C)c1	79*	-79	1	0	4	11
CCOC(=O)c1sc(NN=C(C(=O)OC)C(=O)OC)c(C(=O)OCC)c1C	74*	-74	-2	0	2	10
CCN(CC)S(=O)(=O)c1cc(NC(=O)CSc2nc3c(cc2C#N)C(=O)CC(C)(C)C3)ccc1C	72*	-72	-22	.	-5	.
Cc1cc(C(=O)OCC(=O)N2CC(=O)Nc3ccccc32)no1	1	-1	-10	.	-4	.
COc1ccc(OC)c(Nc2c3ccccc3nc3ccccc23)c1	27	-27	-3	0	37*	-6
COc1ccc(/C=C/C(=O)NC(=S)NNC(=O)c2cnccn2)cc1	22	-22	-2	0	17*	-4
CC(/C=C1\SC(=S)N(NC(=O)c2ccc(O)cc2)C1=O)=C\c1ccccc1	-30	30	-11	0	7	-25*
OCC1(Cc2ccc(Cl)cc2)CCN(Cc2ccc3nsnc3c2)CC1	10	-10	0	0	-3	-23*
CC1=CC(C)(C)N(C(=O)CSc2nnc(N)s2)c2cc(C)c(C)cc21	-13	13	-11	.	-8	.
COc1ccc(/C=N\NC(=O)c2ccccc2Br)cc1COc1ccc(F)cc1	79*	-79	9	0	?	3
COC(=O)[C@]1(C)N[C@H](CN(C)C(=O)NC(C)C)[C@@H]2C(=O)N(C)C(=O)[C@@H]21	3	-3	-12	0	0	13
Cc1ccc(C(=O)NCC(=O)OCC(=O)Nc2ccc(Cl)cn2)cc1	-15	15	-9	0	-7	-3
Cc1nc2ccc(C(=O)N/N=C/c3cc([N+](=O)[O-])ccc3O)cc2[nH]1	106*	-106	-11	0	9	.
COc1ccccc1NS(=O)(=O)c1cc([N+](=O)[O-])ccc1N/N=C/c1c[nH]c2ccccc12	83*	-83	-8	.	6	.
Cc1ccc(-c2nc(C#N)c(NCC3CCCO3)o2)cc1 (configuration not stated)	26	-26	-15	0	-6	-24*
COc1cccc(NC(=O)Cc2nc(-c3ccccc3)sc2-c2ccc(C)cc2)c1	86*	-86	-3	0	-8	.
CCOc1ccc(C(=O)Nc2nnc(C)s2)cc1OCC	61	-61	-4	.	-18	.
